Laboratory results from ChEMBL document CHEMBL4261635, “Simplified lipid II-binding antimicrobial peptides: Design, synthesis and antimicrobial activity of bioconjugates of nisin rings A and B with pore-forming peptides” (2018).
≈ marks a conversion by molar mass, not a printed value. Calls of active or inactive are those of the source. The calls are words filed in the database; no cut-off is given here. Where a SMILES comes first, the peptide text is derived from it. [ ]: non-standard residue; d: D form. Nspe = C[C@H](NCC(=O)O)c1ccccc1; Nlys = NCCCCNCC(=O)O

Tests used:
Micrococcus luteus [1] = test: Antibacterial activity against Micrococcus luteus at 1 mg/ml after 48 hrs by agar well diffusion method; assay type: functional, organism-based
How it was run: (§1)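 Compounds dissolved at 1 mg/mL in sterile water; 25 μL placed in 8 mm wells punched in LB agar plates spread with 100 μL overnight culture (grown at 37 °C in Nutrient Broth No. 2 with shaking). Plates incubated 48 h at 37 °C (M. luteus initially at 30 °C, later 37 °C); activity scored as a visible zone of growth inhibition.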

Escherichia coli = test: Antibacterial activity against Escherichia coli at 1 mg/ml after 48 hrs by agar well diffusion method; assay type: functional, organism-based; how it was run: as §1
Pseudomonas aeruginosa = test: Antibacterial activity against Pseudomonas aeruginosa at 1 mg/ml after 48 hrs by agar well diffusion method; assay type: functional, organism-based; how it was run: as §1
Micrococcus luteus [2] = test: Antibacterial activity against Micrococcus luteus after 20 hrs by broth microdilution assay; assay type: functional
How it was run: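 Two-fold serial dilution in Nutrient Broth No. 2 containing 1% DMSO, from 0.60 mM stocks (sterile water, 1% DMSO, sonicated 30 s). Each well received 10 μL overnight M. luteus culture adjusted to OD 0.817 (of a 1 in 10 dilution), 250 μL final volume. Sealed, incubated 20 h at 37 °C, then OD read. MIC is the lowest concentration with no visible growth by eye.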

Row | SMILES | MIC (Micrococcus luteus [2]) [µM] | Activity (Micrococcus luteus [1]) | Activity (Escherichia coli) | Activity (Pseudomonas aeruginosa)
1 | C=C(NC(=O)[C@@H](NC(=O)[C@H](Cc1cnc[nH]1)NC(=O)[C@@H](NC(=O)[C@H](CO)NC(=O)[C@@H]1CS[C@@H](C)[C@@H]2NC(=O)[C@H](C)NC(=O)[C@@H](NC(=O)[C@H](CCCCN)NC(=O)[C@H](CCSC)NC(=O)[C@H](CC(N)=O)NC(=O)[C@@H]3CS[C@@H](C)[C@H](NC(=O)[C@H](CCCCN)NC(=O)[C@@H]4CS[C@@H](C)[C@H](NC(=O)[C@@H]5CSC[C@H](NC(=O)/C(=C/C)NC(=O)[C@@H](N)[C@@H](C)CC)C(=O)N[C@@H]([C@@H](C)CC)C(=O)NC(=C)C(=O)N[C@@H](CC(C)C)C(=O)N5)C(=O)N5CCC[C@H]5C(=O)NCC(=O)N4)C(=O)NCC(=O)N[C@@H](C)C(=O)N[C@@H](CC(C)C)C(=O)N[C@@H](CCSC)C(=O)NCC(=O)N3)[C@H](C)SC[C@H](NC2=O)C(=O)N[C@@H](CC(N)=O)C(=O)N1)[C@@H](C)CC)C(C)C)C(=O)N[C@@H](CCCCN)C(=O)O | 0.0234 (≈ 0.0779 µg/mL) | Active | inactive | inactive
2 | C#CCNC(=O)[C@H](CCCCN)NC(=O)[C@@H]1CS[C@@H](C)[C@H](NC(=O)[C@@H]2CSC[C@H](NC(=O)/C(=C/C)NC(=O)[C@@H](N)[C@@H](C)CC)C(=O)N[C@@H]([C@@H](C)CC)C(=O)NC(=C)C(=O)N[C@@H](CC(C)C)C(=O)N2)C(=O)N2CCC[C@H]2C(=O)NCC(=O)N1 | > 12 | Active | inactive | inactive
3 | NC[C@H]1O[C@H](O[C@H]2[C@H](O)[C@@H](O[C@H]3O[C@H](CO)[C@@H](O)[C@H](N)[C@H]3O)[C@H](N)C[C@@H]2N)[C@H](O)[C@@H](O)[C@@H]1O |  | Active | Active | Active
4 | C[C@@H](c1ccccc1)N(CC(N)=O)C(=O)CN(C(=O)CN(CCCCN)C(=O)CN(C(=O)CN(C(=O)CN(CCCCN)C(=O)CN(C(=O)CN(C(=O)CN(CCCCN)C(=O)CN(C(=O)CN(C(=O)CNCCCCN)[C@@H](C)c1ccccc1)[C@@H](C)c1ccccc1)[C@@H](C)c1ccccc1)[C@@H](C)c1ccccc1)[C@@H](C)c1ccccc1)[C@@H](C)c1ccccc1)[C@@H](C)c1ccccc1 (H-[Nlys][Nspe][Nspe][Nlys][Nspe][Nspe][Nlys][Nspe][Nspe][Nlys][Nspe][Nspe]-NH2) | 1.5 (≈ 2.73 µg/mL) |  |  | 

The next lines start with results.

Row | MIC (Micrococcus luteus [2]) [µM] | SMILES | Activity (Micrococcus luteus [1]) | Activity (Escherichia coli) | Activity (Pseudomonas aeruginosa)
5 | 1.5 (≈ 2.48 µg/mL) | CC[C@H](C)[C@H](N)C(=O)N[C@@H](CC(=O)O)C(=O)N[C@@H](Cc1c[nH]c2ccccc12)C(=O)N[C@@H](CCCCN)C(=O)N[C@@H](CCCCN)C(=O)N[C@@H](CC(C)C)C(=O)N[C@@H](CC(C)C)C(=O)N[C@@H](CC(=O)O)C(=O)N[C@@H](C)C(=O)N[C@@H](C)C(=O)N[C@@H](CCCCN)C(=O)N[C@@H](CCC(N)=O)C(=O)N[C@H](C(=O)N[C@@H](CC(C)C)C(N)=O)[C@@H](C)CC (H-IDWKKLLDAAKQIL-NH2) | Active | inactive | inactive
6 | 3 (≈ 9.73 µg/mL) | C=C1NC(=O)[C@H]([C@@H](C)CC)NC(=O)[C@@H](NC(=O)/C(=C/C)NC(=O)[C@@H](N)[C@@H](C)CC)CSC[C@@H](C(=O)N[C@@H]2C(=O)N3CCC[C@H]3C(=O)NCC(=O)N[C@H](C(=O)N[C@@H](CCCCN)C(=O)NCc3cn(CCCC[C@H](N)C(=O)NCCOCCOCCOCCOCCC(=O)N[C@H](C(=O)N[C@@H](CC(=O)O)C(=O)N[C@@H](Cc4c[nH]c5ccccc45)C(=O)N[C@@H](CCCCN)C(=O)N[C@@H](CCCCN)C(=O)N[C@@H](CC(C)C)C(=O)N[C@@H](CC(C)C)C(=O)N[C@@H](CC(=O)O)C(=O)N[C@@H](C)C(=O)N[C@@H](C)C(=O)N[C@@H](CCCCN)C(=O)N[C@@H](CCC(N)=O)C(=O)N[C@H](C(=O)N[C@@H](CC(C)C)C(N)=O)[C@@H](C)CC)[C@@H](C)CC)nn3)CS[C@H]2C)NC(=O)[C@H](CC(C)C)NC1=O | Active | inactive | inactive
7 | 0.75 (≈ 1.86 µg/mL) | CC[C@H](C)[C@H](NC(=O)CN)C(=O)NCC(=O)N[C@@H](CCCCN)C(=O)N[C@@H](Cc1ccccc1)C(=O)N[C@@H](CC(C)C)C(=O)N[C@@H](CCCCN)C(=O)N[C@@H](CCCCN)C(=O)N[C@@H](C)C(=O)N[C@@H](CCCCN)C(=O)N[C@@H](CCCCN)C(=O)N[C@@H](Cc1ccccc1)C(=O)NCC(=O)N[C@@H](CCCCN)C(=O)N[C@@H](C)C(=O)N[C@@H](Cc1ccccc1)C(=O)N[C@H](C(=O)N[C@@H](CCCCN)C(=O)N[C@H](C(=O)N[C@@H](CC(C)C)C(=O)N[C@@H](CCCCN)C(=O)N[C@@H](CCCCN)C(N)=O)[C@@H](C)CC)C(C)C [PEXIGANAN] (H-GIGKFLKKAKKFGKAFVKILKK-NH2) |  |  | 
